Assay results as given in ChEMBL document CHEMBL3120143, “Use of 2'-spirocyclic ethers in HCV nucleoside design” (J Med Chem, 2014).
Calls of active or inactive are those of the source. The rule behind the calls is not given here.

Biological target: not listed separately
Assay: Inhibition of HCV genotype 1b wild type recombinant NS5B RNA dependent RNA polymerase using IRES RNA as substrate after 30 mins by radioactive assay in presence of [alpha32p]UTP
Parameters: species or system Hepatitis C virus subtype 1b
Conditions: not given
In short: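 Recombinant genotype 1b NS5B (wild-type or S282T), 40 ng/μL, with 20 ng/μL genotype 1b (−) IRES RNA template. Mix holds 5 μM each of the four natural ribonucleotides plus [α-³²P]UTP, RNase inhibitor 1 unit/μL, 5 mM MgCl₂ and 2 mM DTT in 50 mM Hepes pH 7.5. Incubated at 27 °C for 30 min, then stopped with EDTA/NaCl/citrate. Radioactive RNA product quantified and IC50 fitted.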
For `Nc1ccn([C@@H]2O[C@H](COP(=O)(O)OP(=O)(O)OP(=O)(O)O)[C@@H](O)[C@]23CCO3)c(=O)n1`, the IC50 was 8.48 µM.
Compound `O=c1ccn([C@@H]2O[C@H](COP(=O)(O)OP(=O)(O)OP(=O)(O)O)[C@@H](O)[C@@]23CCCO3)c(=O)[nH]1` has an IC50 greater than 100 µM.
In the case of `Nc1ccn([C@@H]2O[C@H](COP(=O)(O)OP(=O)(O)OP(=O)(O)O)[C@@H](O)[C@@]23CCCO3)c(=O)n1`, the IC50 is reported as greater than 100 µM.
Work on `Nc1nc2c(ncn2[C@@H]2O[C@H](COP(=O)(O)OP(=O)(O)OP(=O)(O)O)[C@@H](O)[C@]23CCO3)c(=O)[nH]1` yielded an IC50 of 9.5 µM.
In the case of `O=c1ccn([C@@H]2O[C@H](COP(=O)(O)OP(=O)(O)OP(=O)(O)O)[C@@H](O)[C@]23CCO3)c(=O)[nH]1`, the IC50 is reported as 39.4 µM.
In the case of `C[C@@]1(F)[C@H](O)[C@@H](CO)O[C@H]1n1ccc(N)nc1=O`, the IC50 is reported as 8.41 µM.
`Nc1ccn([C@@H]2O[C@H](COP(=O)(O)OP(=O)(O)OP(=O)(O)O)[C@@H](O)[C@]23CCCO3)c(=O)n1` gave an IC50 of 45.3 µM.
Work on `Nc1ccn([C@@H]2O[C@H](COP(=O)(O)OP(=O)(O)OP(=O)(O)O)[C@@H](O)[C@@]23CCO3)c(=O)n1` yielded an IC50 greater than 100 µM.
Compound `COc1nc(N)nc2c1ncn2[C@@H]1O[C@H](COP(=O)(O)OP(=O)(O)OP(=O)(O)O)[C@@H](O)[C@@]1(C)F` has an IC50 of 4.2 µM.

Tested on: Hepatitis C virus
Assay: Antiviral activity against HCV genotype 1b infected in human ET-Lunet cells assessed as inhibition of HCV RNA replication up to 100 uM after 4 days by firefly luciferase reporter gene assay
Type: functional, organism-based
Conditions: Hepacivirus hominis
In short: (§1)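 ET-Lunet cells carrying genotype 1b replicon seeded at 3000 cells/well, exposed 4 days to serially diluted compound; HCV RNA replication read as firefly luciferase luminescence (Bright-Glo). EC50 taken as concentration giving 50% inhibition, from curve fitting.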
With `COc1nc(N)nc2c1ncn2[C@@H]1O[C@H](CO)[C@@H](O)[C@]12CCO2` the inhibition was “inactive”.
With `Nc1nc2c(ncn2[C@@H]2O[C@H](CO)[C@@H](O)[C@]23CCO3)c(=O)[nH]1` the inhibition was “inactive”.

Biological target: RNA-directed RNA polymerase (Hepacivirus hominis, UniProt O39930, S282T)
Sequence (O39930 entry or part of it S282T): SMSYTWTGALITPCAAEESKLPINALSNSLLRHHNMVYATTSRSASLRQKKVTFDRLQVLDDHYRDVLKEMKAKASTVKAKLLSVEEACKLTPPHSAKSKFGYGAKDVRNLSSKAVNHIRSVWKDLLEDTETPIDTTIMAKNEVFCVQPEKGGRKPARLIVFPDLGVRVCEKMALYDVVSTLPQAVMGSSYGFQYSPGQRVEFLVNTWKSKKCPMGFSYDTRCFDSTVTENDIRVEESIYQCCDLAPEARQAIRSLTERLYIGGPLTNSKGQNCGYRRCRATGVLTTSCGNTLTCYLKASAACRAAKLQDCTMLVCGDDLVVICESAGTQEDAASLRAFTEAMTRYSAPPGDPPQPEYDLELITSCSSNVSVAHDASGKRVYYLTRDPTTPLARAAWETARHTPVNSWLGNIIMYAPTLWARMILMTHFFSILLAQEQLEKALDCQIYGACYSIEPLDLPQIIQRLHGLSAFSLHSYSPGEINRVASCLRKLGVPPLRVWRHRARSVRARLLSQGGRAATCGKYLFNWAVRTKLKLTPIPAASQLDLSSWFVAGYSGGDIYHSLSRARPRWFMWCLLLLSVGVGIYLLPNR
Assay: Inhibition of HCV genotype 1b recombinant NS5B RNA dependent RNA polymerase S282T mutant using IRES RNA as substrate after 30 mins by radioactive assay in presence of [alpha32p]UTP
Parameters: species or system Hepatitis C virus subtype 1b
Conditions: not given
Compound `Nc1ccn([C@@H]2O[C@H](COP(=O)(O)OP(=O)(O)OP(=O)(O)O)[C@@H](O)[C@]23CCO3)c(=O)n1` has an IC50 greater than 100 µM.
With `Nc1nc2c(ncn2[C@@H]2O[C@H](COP(=O)(O)OP(=O)(O)OP(=O)(O)O)[C@@H](O)[C@]23CCO3)c(=O)[nH]1` the IC50 was 10.4 µM.
Work on `O=c1ccn([C@@H]2O[C@H](COP(=O)(O)OP(=O)(O)OP(=O)(O)O)[C@@H](O)[C@]23CCO3)c(=O)[nH]1` yielded an IC50 greater than 100 µM.
`C[C@@]1(F)[C@H](O)[C@@H](CO)O[C@H]1n1ccc(N)nc1=O` showed an IC50 of 56.7 µM.
With `Nc1ccn([C@@H]2O[C@H](COP(=O)(O)OP(=O)(O)OP(=O)(O)O)[C@@H](O)[C@]23CCCO3)c(=O)n1` the IC50 was greater than 100 µM.
In the case of `COc1nc(N)nc2c1ncn2[C@@H]1O[C@H](COP(=O)(O)OP(=O)(O)OP(=O)(O)O)[C@@H](O)[C@@]1(C)F`, the IC50 is reported as 5.31 µM.

Tested on: Hepatitis C virus
Assay: Antiviral activity against HCV genotype 1b infected in human ET-Lunet cells assessed as inhibition of HCV RNA replication after 4 days by firefly luciferase reporter gene assay
Type: functional, organism-based, Hepacivirus hominis
Conditions: 96 h
In short: as §1
`COC(=O)[C@H](C)NP(=O)(OC[C@H]1O[C@@H](n2ccc(=O)[nH]c2=O)[C@]2(CCCO2)[C@@H]1O)Oc1ccccc1` (mixture of isomers) gave an EC50 of 20.6 µM.
Compound `COc1nc(N)nc2c1ncn2[C@@H]1O[C@H](CO[P@](=O)(N[C@@H](C)C(=O)OCc2ccccc2)Oc2ccccc2)[C@@H](O)[C@]12CCO2` has an EC50 of 11.7 µM.
With `Nc1ccn([C@@H]2O[C@H](CO)[C@@H](O)[C@]23CCO3)c(=O)n1` the EC50 was 56.6 µM.
Compound `COC(=O)[C@H](C)NP(=O)(OC[C@H]1O[C@@H](n2ccc(=O)[nH]c2=O)[C@@]2(CCCO2)[C@@H]1O)Oc1ccccc1` (mixture of isomers) has an EC50 of 28.3 µM.
`Nc1ccn([C@@H]2O[C@H](CO)[C@@H](O)[C@@]23CCO3)c(=O)n1` showed an EC50 greater than 100 µM.
`O=c1ccn([C@@H]2O[C@H](CO)[C@@H](O)[C@]23CCO3)c(=O)[nH]1` showed an EC50 greater than 100 µM.
Work on `COc1nc(N)nc2c1ncn2[C@@H]1O[C@H](CO[P@@](=O)(N[C@@H](C)C(=O)OCc2ccccc2)Oc2ccccc2)[C@@H](O)[C@]12CCO2` yielded an EC50 of 8.65 µM.
Work on `CCCCOC(=O)[C@H](C)N[P@](=O)(OC[C@H]1O[C@@H](n2cnc3c(OC)nc(N)nc32)[C@@]2(CCO2)[C@@H]1O)Oc1ccccc1` yielded an EC50 of 0.27 µM.

Tested on: not listed separately
Assay: Cytotoxicity against human Lunet cells expressing ET subgenomic replicon after 4 days by Celltitre-Glo assay
Type: cell-based
Conditions: not given
In short: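 ET-Lunet replicon cells, 3000 cells/well, incubated 4 days with serially diluted compound; proliferation/viability by CellTiter-Glo luminescence; CC50 = concentration giving 50% inhibition, curve-fitted.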
Work on `COC(=O)[C@H](C)NP(=O)(OC[C@H]1O[C@@H](n2ccc(=O)[nH]c2=O)[C@]2(CCCO2)[C@@H]1O)Oc1ccccc1` (mixture of isomers) yielded a CC50 at 96 h greater than 100 µM.
For `COc1nc(N)nc2c1ncn2[C@@H]1O[C@H](CO[P@](=O)(N[C@@H](C)C(=O)OCc2ccccc2)Oc2ccccc2)[C@@H](O)[C@]12CCO2`, the CC50 at 96 h was greater than 20 µM.
Work on `Nc1ccn([C@@H]2O[C@H](CO)[C@@H](O)[C@]23CCO3)c(=O)n1` yielded a CC50 at 96 h greater than 100 µM.
In the case of `COC(=O)[C@H](C)NP(=O)(OC[C@H]1O[C@@H](n2ccc(=O)[nH]c2=O)[C@@]2(CCCO2)[C@@H]1O)Oc1ccccc1` (mixture of isomers), the CC50 at 96 h is reported as greater than 100 µM.
With `Nc1ccn([C@@H]2O[C@H](CO)[C@@H](O)[C@@]23CCO3)c(=O)n1` the CC50 at 96 h was greater than 100 µM.
`O=c1ccn([C@@H]2O[C@H](CO)[C@@H](O)[C@]23CCO3)c(=O)[nH]1` gave a CC50 at 96 h greater than 100 µM.
With `COc1nc(N)nc2c1ncn2[C@@H]1O[C@H](CO[P@@](=O)(N[C@@H](C)C(=O)OCc2ccccc2)Oc2ccccc2)[C@@H](O)[C@]12CCO2` the CC50 at 96 h was greater than 20 µM.
Work on `CCCCOC(=O)[C@H](C)N[P@](=O)(OC[C@H]1O[C@@H](n2cnc3c(OC)nc(N)nc32)[C@@]2(CCO2)[C@@H]1O)Oc1ccccc1` yielded a CC50 at 96 h greater than 20 µM.
